This note sets out measurements from ChEMBL document CHEMBL3797028, “Novel S1P1 receptor agonists - Part 4: Alkylaminomethyl substituted aryl head groups” (Eur J Med Chem, 2016).

Broadly, the logD is the decadic logarithm of the distribution of all forms, ionised or not, between an organic phase and buffer at a given pH. The low end stands for lower lipophilicity, the high end for higher lipophilicity. What is called CL/F is the apparent clearance, not corrected for the fraction that reaches the circulation. As a reminder, the EC50 is the concentration that produces a half-maximal response. The fraction unbound is free concentration divided by total concentration. Read a low fraction unbound as little free substance.

Series [1] can be described thus: Total plasma concentration in Wistar rat at 10 mg/kg administered as single dose through oral gavage after 2 hrs by LC-MS/MS analysis. It counts as ADME, organism-based. In outline:
(§1)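 Male Wistar rats (n = 2 per timepoint) were dosed orally at 10 mg/kg. At 2, 6 and 24 h they were anaesthetised with 5% isoflurane and sacrificed, and blood was taken for plasma. The brain was perfused via the carotid with 10 mL 0.9% NaCl, removed, and homogenised in an equal volume of ice-cold 0.1 M Na-phosphate pH 7.4. Samples were assayed by LC-MS/MS against blank-brain calibration. Brain/plasma ratio was calculated from these values, reported as the mean of 2.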

Series [2] deals with Rattus norvegicus. As to the kind of experiment: Change in circulating lymphocyte count in Wistar rat at 1 mg/kg administered as single dose through oral gavage after 3 hrs relative to control. The class given is functional. In outline:
(§2)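 Male Wistar rats (RccHan:WIST; n = 6) were given a single oral gavage dose of compound in DMSO plus 7.5% succinylated gelatine (final 5% DMSO). Blood lymphocytes were counted just before dosing and at later timepoints. Percent change was calculated per animal relative to the pre-dose value and compared with a vehicle-treated group, reported as the mean. A ±15% change was treated as baseline, and a reduction of about 60% or more as maximal.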

The nature of series [3]: Total plasma concentration in Wistar rat at 10 mg/kg administered as single dose through oral gavage after 24 hrs by LC-MS/MS analysis. It counts as ADME, organism-based. In outline: as §1
Series [4] in a line: Plasma concentration in Wistar rat at 10 mg/kg administered as single dose through oral gavage after 6 hrs by LC-MS/MS analysis. It counts as ADME, organism-based. In outline:
(§3)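 Single oral gavage dose to male Wistar rats in DMSO/7.5% succinylated gelatine (final 5% DMSO). Blood was drawn into EDTA at the lymphocyte-count timepoints. Plasma was prepared at 3000 g for 10 min at 4 °C and analysed by LC-MS/MS after protein precipitation.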

Another series deals with Plasma. The experiment in a line: Plasma concentration in Wistar rat at 3 mg/kg administered as single dose through oral gavage after 72 hrs by LC-MS/MS analysis. Conditions: in vivo, BLD = below limit of detection. The class given is ADME, organism-based. In a few lines: as §3
Series [5] can be described thus: Distribution coefficient, log D between 1-octonol and phosphate buffer at pH 7. It counts as physicochemical. The following applies: 1-octanol/phosphate buffer. In outline: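 Partition was between 1-octanol and phosphate buffer at pH 7.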
Series [6] is described as follows: Plasma concentration in Wistar rat at 1 mg/kg administered as single dose through oral gavage after 3 hrs by LC-MS/MS analysis. The class given is ADME, organism-based. In outline:
as §3

Series [7] deals with Rattus norvegicus. The experiment in a line: Change in circulating lymphocyte count in Wistar rat at 1 mg/kg administered as single dose through oral gavage after 6 hrs relative to control. It counts as functional. In a few lines: as §2
In series [8] the test system is Rattus norvegicus. The experiment in a line: Change in circulating lymphocyte count in Wistar rat at 3 mg/kg administered as single dose through oral gavage after 24 hrs relative to control. It counts as functional. In outline: as §2
The nature of series [9]: Apparent oral clearance in Wistar rat plasma at 1 to 10 mg/kg administered through gavage by LC-MS/MS analysis. It counts as ADME, organism-based. In outline:
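Male Wistar rats received a single oral gavage dose of compound dissolved in DMSO and added to 7.5% succinylated gelatine in water (final 5% DMSO). EDTA plasma was spun at 3000 g for 10 min at 4 °C and analysed by LC-MS/MS after protein precipitation. Oral clearance was estimated from the plasma concentration–time data. In vivo intrinsic clearance used the well-stirred liver model, assuming complete absorption.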

In series [10] the target is Sphingosine 1-phosphate receptor 2 (Homo sapiens, UniProt O95136). The experiment in a line: Agonist activity at S1PR2 (unknown origin).
Chain of Sphingosine 1-phosphate receptor 2 (O95136 whole entry): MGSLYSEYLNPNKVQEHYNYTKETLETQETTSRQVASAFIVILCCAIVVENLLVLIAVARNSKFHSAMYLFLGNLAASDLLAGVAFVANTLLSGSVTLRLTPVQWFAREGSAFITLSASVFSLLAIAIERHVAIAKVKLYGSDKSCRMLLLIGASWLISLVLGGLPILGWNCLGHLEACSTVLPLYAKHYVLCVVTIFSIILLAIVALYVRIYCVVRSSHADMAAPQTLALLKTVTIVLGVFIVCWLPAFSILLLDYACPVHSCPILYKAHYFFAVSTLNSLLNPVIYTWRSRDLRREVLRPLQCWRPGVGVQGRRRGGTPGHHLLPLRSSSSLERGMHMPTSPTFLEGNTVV
Series [11] is described as follows: Ratio of total drug level in brain to plasma in Wistar rat at 10 mg/kg administered as single dose through oral gavage after 6 hrs. The class given is ADME, organism-based. Conditions: read-out: BPR. In outline:
as §1

Series [12] in a line: Total brain concentration in Wistar rat at 10 mg/kg administered as single dose through oral gavage after 24 hrs by LC-MS/MS analysis. Conditions: read-out: Drug uptake. It counts as ADME, organism-based. In a few lines: as §1
Series [13] is described as follows: Plasma concentration in Wistar rat at 3 mg/kg administered as single dose through oral gavage after 3 hrs by LC-MS/MS analysis. The class given is ADME, organism-based. In a few lines:
as §3

In series [14] the test system is Rattus norvegicus. The experiment in a line: Change in circulating lymphocyte count in Wistar rat at 10 mg/kg administered as single dose through oral gavage after 96 hrs relative to control. The class given is functional. In a few lines: as §2
Series [15] in a line: Total brain concentration in Wistar rat at 10 mg/kg administered as single dose through oral gavage after 2 hrs by LC-MS/MS analysis. The following applies: read-out: Drug uptake. It counts as ADME, organism-based. In outline:
as §1

The species named for series [16] is Rattus norvegicus. The experiment in a line: Intrinsic clearance in rat liver microsomes scaled to body weight. Conditions: in vitro. (In general: Liver microsomes are a subcellular fraction often used to study metabolism.)
The nature of series [17]: Ratio of total drug level in brain to plasma in Wistar rat at 10 mg/kg administered as single dose through oral gavage after 24 hrs. The class given is ADME, organism-based. The following applies: read-out: BPR. In a few lines:
as §1

For series [18], the target named is Sphingosine 1-phosphate receptor 3 (Homo sapiens, UniProt Q99500). As to the kind of experiment: Agonist activity at human recombinant S1PR3 expressed in CHO cell membranes assessed as [35S]GTPgammaS binding preincubated for 30 mins followed by [35S]GTPgammaS addition measured after 1 hr by topcount analysis. The class given is functional. In outline: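 Membranes from CHO cells expressing recombinant human S1P1 or S1P3 were used. Buffer was 20 mM Hepes pH 7.4, 100 mM NaCl, 5 mM MgCl2, 0.1% fatty-acid-free BSA, 2.5% DMSO and 50 pM 35S-GTPgammaS. GDP was […] for S1P3. Compound was preincubated 30 min at rt, then incubated 1 h at rt with 35S-GTPgammaS. Bound label was collected by filtration and counted. Specific binding was taken against 10 uM S1P. EC50 was the 50%-of-specific-binding concentration, reported as the geometric mean of at least three independent duplicate runs.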
Chain of Sphingosine 1-phosphate receptor 3 (Q99500 whole entry): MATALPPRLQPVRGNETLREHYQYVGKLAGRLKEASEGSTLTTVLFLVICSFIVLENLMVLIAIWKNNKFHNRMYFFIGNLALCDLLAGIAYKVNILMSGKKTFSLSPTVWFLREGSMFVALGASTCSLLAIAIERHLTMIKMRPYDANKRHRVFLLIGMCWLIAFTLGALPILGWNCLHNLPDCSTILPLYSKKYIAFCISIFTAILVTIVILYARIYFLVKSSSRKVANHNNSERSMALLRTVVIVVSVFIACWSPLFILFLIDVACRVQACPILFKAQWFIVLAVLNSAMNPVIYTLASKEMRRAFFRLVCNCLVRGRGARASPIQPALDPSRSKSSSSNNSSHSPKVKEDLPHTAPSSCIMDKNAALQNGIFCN

Series [19] can be described thus: Plasma concentration in Wistar rat at 3 mg/kg administered as single dose through oral gavage after 24 hrs by LC-MS/MS analysis. It counts as ADME, organism-based. In a few lines: as §3
Series [20] deals with Rattus norvegicus. The experiment in a line: Change in circulating lymphocyte count in Wistar rat at 3 mg/kg administered as single dose through oral gavage after 6 hrs relative to control. It counts as functional. In outline: as §2
The nature of series [21]: Plasma concentration in Wistar rat at 1 mg/kg administered as single dose through oral gavage after 24 hrs by LC-MS/MS analysis. It counts as ADME, organism-based. In outline: as §3
Series [22] in a line: Plasma concentration in Wistar rat at 10 mg/kg administered as single dose through oral gavage after 24 hrs by LC-MS/MS analysis. It counts as ADME, organism-based. In a few lines: as §3
A short description of series [23]: Fraction unbound in Wistar rat plasma incubated for 6 hrs by LC-MS/MS based equilibrium dialysis method. The class given is ADME, cell-free. In outline: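 Rapid equilibrium dialysis was run on a shaker for 6 h at 37 °C. The donor side held rat plasma (pH 7.2–7.6) or 1 mg/mL rat liver microsomes in phosphate buffer pH 7.4. The receiver side held phosphate buffer pH 7.4. Both sides were measured by LC-MS/MS to give free fraction and recovery.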
Background: Equilibrium dialysis compares concentrations on both sides of a semipermeable membrane.

As to `CCc1cc(-c2noc(-c3cc(C)c(CN(C)CC(C)C)s3)n2)cc(C)c1OC[C@@H](O)CNC(=O)CO`, the values for the concentration at 2 h in series [1] and in [15] were 783 ng/mL and 522 ng/g, respectively. Also, the Activity with Rattus norvegicus [2] is reported as -33%; in the series on Rattus norvegicus [7], -46%; with Rattus norvegicus [8] it was -25%; in the series on Rattus norvegicus [14] it was 4%; with Rattus norvegicus [20], -70%. Also, the concentration at 24 h was determined as 66.5 ng/mL in [3]; 776 ng/g in series [12]; 25 ng/mL in series [19]; 5.2 ng/mL in series [21]; 92 ng/mL in series [22]. The compound further returned a concentration at 6 h in [4] of 540 ng/mL. In addition, in the series with Plasma, the Cp entry is given as “BLD”. In series [5], this compound had a logD above 4.1. The concentration at 3 h in series [6] stood at 67 ng/mL; in [13], 210 ng/mL. Further, in series [9], the CL/F was 19 mL/min/kg. Besides, the figures for the EC50 in series [10] and in series [18] were above 1000 nM and 145 nM, respectively. Also, the Kp at 6 h in series [11] came to 1.69. Also, the CL in the series listed under Rattus norvegicus [16] came to 25200 mL/min/kg. In addition, the Kp at 24 h in [17] was 11.5. For the same compound, the fraction unbound at 6 h in [23] was below 0.001.
